Measured values: ChEMBL document CHEMBL4020761, “Exploration of pyrrole derivatives to find an effective potassium-competitive acid blocker with moderately long-lasting suppression of gastric acid secretion” (Bioorg Med Chem, 2017)

What was measured:
CYP3A4 = CYP3A4 (Homo sapiens, UniProt P08684); assay: Inhibition of CYP3A4 (unknown origin) expressed in insect cells at 10 uM using testosterone as substrate after 15 mins by HPLC analysis relative to control; assay type: ADME; conditions: recombinant CYP3A4 expressed in insect cells, probe testosterone
How it was run: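 Testosterone substrate at 100 μmol/L with 10 nmol/L insect-cell-expressed CYP3A4 and 10 μmol/L test compound, incubated 15 min at 37 °C. 6β-hydroxytestosterone quantified by HPLC with UV detection.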

Rattus norvegicus = assay: Inhibition of histamine-induced acid secretion in Jcl:Sprague-Dawley rat gastric at 1 mg/kg, iv pretreated for 3 mins after pylorus ligation followed by histamine.2HCl treatment measured after 3 hrs by titration method relative to control; assay type: functional
How it was run: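 Anesthetized rats dosed iv at 1 mg/kg. Total acid output over 3 h after histamine injection compared with vehicle-treated rats.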

[1] = Inhibition of H+/K+-ATPase in porcine stomach gastric mucosal microsomes assessed as reduction in inorganic phosphate production using ATP as substrate preincubated for 30 mins followed by ATP addition in presence of KCl at pH 6.5 by malachite green reagent based colorimetric assay; set-up: species or system Sus scrofa
[2] = Plasma concentration in Sprague-Dawley rat at 0.2 mg/kg, iv administered as cassette dose after 10 mins by LC-MS/MS analysis; assay type: ADME, organism-based
How it was run: (§1)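 Fasted male Sprague-Dawley rats given compounds iv by cassette dosing at 0.2 mg/kg (as free base). Plasma and stomach sampled at 10 min, 1, 4 and 24 h. Plasma and 20% stomach homogenate in saline deproteinized with acetonitrile containing internal standard, then LC/MS/MS. AUC calculated for plasma and stomach. Values are averages of three rats.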

[3] = Lipophilicity, log D of the compound at pH 7.4 by HPLC analysis; assay type: physicochemical; conditions: buffer
How it was run: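 At pH 7.4, log D derived from HPLC retention time relative to standard compounds.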

[4] = Drug uptake in Sprague-Dawley rat stomach at 0.2 mg/kg, iv administered as cassette dose after 24 hrs by LC-MS/MS analysis; assay type: ADME, organism-based; conditions: read-out: Drug uptake; how it was run: as §1
hERG (KCNH2) = hERG (KCNH2) (Homo sapiens, UniProt Q12809); assay: Inhibition of human ERG expressed in HEK cells at 10 uM at -75 mV holding potential by Whole-cell voltage clamp assay relative to control; assay type: cell-based; conditions: HEK cells expressing human ERG
[5] = Drug uptake in Sprague-Dawley rat stomach at 0.2 mg/kg, iv administered as cassette dose after 1 hr by LC-MS/MS analysis; assay type: ADME, organism-based; conditions: read-out: Drug uptake; how it was run: as §1
[6] = Plasma concentration in Sprague-Dawley rat at 0.2 mg/kg, iv administered as cassette dose after 1 hr by LC-MS/MS analysis; assay type: ADME, organism-based; how it was run: as §1
[7] = Drug uptake in Sprague-Dawley rat stomach at 0.2 mg/kg, iv administered as cassette dose after 4 hrs by LC-MS/MS analysis; assay type: ADME, organism-based; conditions: read-out: Drug uptake; how it was run: as §1
[8] = Cytotoxicity against human HepG2 cells assessed as cellular ATP level at 100 uM after 1 day by ATPLite assay relative to control; assay type: cell-based; conditions: read-out: Activity
Stomach = assay: AUC in Sprague-Dawley rat stomach at 0.2 mg/kg, iv administered as cassette dose by LC-MS/MS analysis; assay type: ADME, organism-based; conditions: in vivo; how it was run: as §1
[9] = Drug uptake in Sprague-Dawley rat stomach at 0.2 mg/kg, iv administered as cassette dose after 10 mins by LC-MS/MS analysis; assay type: ADME, organism-based; conditions: read-out: Drug uptake; how it was run: as §1
[10] = AUC in Sprague-Dawley rat plasma at 0.2 mg/kg, iv administered as cassette dose by LC-MS/MS analysis; assay type: ADME, organism-based; how it was run: as §1

CYP3A4, sequence (P08684 whole entry): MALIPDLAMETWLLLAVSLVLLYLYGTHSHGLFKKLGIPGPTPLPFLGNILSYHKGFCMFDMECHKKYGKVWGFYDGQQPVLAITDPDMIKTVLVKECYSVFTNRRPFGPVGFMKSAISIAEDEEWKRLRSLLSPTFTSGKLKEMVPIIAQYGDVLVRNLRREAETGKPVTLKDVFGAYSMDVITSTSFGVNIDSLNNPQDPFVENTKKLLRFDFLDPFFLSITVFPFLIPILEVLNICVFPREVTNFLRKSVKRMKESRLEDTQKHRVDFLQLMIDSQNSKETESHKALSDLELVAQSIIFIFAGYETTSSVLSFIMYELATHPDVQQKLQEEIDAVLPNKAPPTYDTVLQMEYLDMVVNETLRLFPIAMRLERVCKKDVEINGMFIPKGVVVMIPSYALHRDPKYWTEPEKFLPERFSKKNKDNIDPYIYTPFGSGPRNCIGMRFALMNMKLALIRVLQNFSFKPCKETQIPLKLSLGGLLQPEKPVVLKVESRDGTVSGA
hERG (KCNH2), sequence (Q12809 whole entry): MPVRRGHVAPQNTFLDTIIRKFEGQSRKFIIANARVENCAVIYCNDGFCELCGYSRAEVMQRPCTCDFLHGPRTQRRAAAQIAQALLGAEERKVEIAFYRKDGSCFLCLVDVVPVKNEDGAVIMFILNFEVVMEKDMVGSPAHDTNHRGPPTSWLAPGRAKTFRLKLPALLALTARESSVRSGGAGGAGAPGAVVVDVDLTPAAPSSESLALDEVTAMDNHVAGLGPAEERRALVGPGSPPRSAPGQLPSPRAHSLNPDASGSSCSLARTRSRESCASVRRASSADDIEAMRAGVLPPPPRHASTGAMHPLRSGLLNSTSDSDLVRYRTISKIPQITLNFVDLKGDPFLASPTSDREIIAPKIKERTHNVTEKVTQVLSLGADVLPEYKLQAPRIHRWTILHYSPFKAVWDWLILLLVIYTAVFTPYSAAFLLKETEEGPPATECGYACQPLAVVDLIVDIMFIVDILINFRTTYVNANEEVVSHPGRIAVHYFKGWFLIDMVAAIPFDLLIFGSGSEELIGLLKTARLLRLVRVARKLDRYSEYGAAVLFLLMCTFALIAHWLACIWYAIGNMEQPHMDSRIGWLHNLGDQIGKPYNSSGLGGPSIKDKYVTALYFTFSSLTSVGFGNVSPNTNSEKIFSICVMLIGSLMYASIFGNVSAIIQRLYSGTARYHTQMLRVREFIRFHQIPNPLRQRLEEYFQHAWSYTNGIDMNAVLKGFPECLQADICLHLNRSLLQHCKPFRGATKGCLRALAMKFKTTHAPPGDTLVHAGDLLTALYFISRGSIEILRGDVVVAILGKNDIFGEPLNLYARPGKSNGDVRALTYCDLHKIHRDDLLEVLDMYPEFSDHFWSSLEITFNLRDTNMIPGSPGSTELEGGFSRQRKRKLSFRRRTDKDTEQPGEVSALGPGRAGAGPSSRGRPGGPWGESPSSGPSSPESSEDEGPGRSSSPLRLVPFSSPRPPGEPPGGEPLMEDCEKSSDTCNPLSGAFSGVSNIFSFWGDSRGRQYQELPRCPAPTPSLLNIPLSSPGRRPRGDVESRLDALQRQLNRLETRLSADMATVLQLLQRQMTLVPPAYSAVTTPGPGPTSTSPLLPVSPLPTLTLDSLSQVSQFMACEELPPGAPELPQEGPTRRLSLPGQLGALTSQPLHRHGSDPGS

| inhibition at 0.25 h, 10 µM (CYP3A4) [%] | IC50 [1] [nM] | concentration at 10 min [2] [ng/mL] | logD [3] | concentration at 24 h [4] [ng/g] | concentration at 1 h [5] [ng/g] | concentration at 1 h [6] [ng/mL] | concentration at 4 h [7] [ng/g] | AUC (Stomach) [ng·h/g] | concentration at 10 min [9] [ng/g] | AUC [10] [ng·h/mL] | SMILES | inhibition in vivo at 1 mg/kg (Rattus norvegicus) [%] | inhibition at 10 µM (hERG (KCNH2)) [%] | viability at 24 h, 100 µM [8] [%] |
| --- | --- | --- | --- | --- | --- | --- | --- | --- | --- | --- | --- | --- | --- | --- |
| -9.7 | 120 | – | – | – | – | – | – | – | – | – | CNCc1cc(-c2cccnc2F)n(S(=O)(=O)c2ccccn2)c1 | 81 | – | – |
| 20.5 | 72 | 36.6 | 0.54 | 17.4 | 955 | 12.2 | 827 | 11717 | 412 | 42 | CNCc1cn(S(=O)(=O)c2cccs2)c(-c2cccnc2F)c1F | 98 | 56.1 | 77.5 |
| 49.7 | 140 | – | 0.61 | – | – | – | – | – | – | – | CNCc1cn(S(=O)(=O)c2cncc(C)c2)c(-c2cccnc2F)c1F | 87 | – | 86.9 |
| 22.9 | 210 | 41.7 | 0.71 | 3.3 | 999 | 10.3 | 527 | 8550 | 1080 | 41 | CNCc1cn(S(=O)(=O)c2cccc(C)n2)c(-c2cccnc2F)c1F | 91 | 13.9 | 83.8 |
| 21.7 | 100 | 25 | 0.42 | – | 526 | 5 | 347 | 5179 | 369 | 22 | CNCc1cn(S(=O)(=O)c2ccc(F)cn2)c(-c2cccnc2F)c1F | 87 | – | 86.5 |
| 19 | 140 | 37.2 | 0.51 | 8.8 | 773 | 10.1 | 268 | 4964 | 617 | 38 | CNCc1cn(S(=O)(=O)c2cc(OC)ccn2)c(-c2cccnc2F)c1F | 95 | 38.7 | 84.5 |
| 12.8 | 60 | 37.4 | 0.45 | – | 688 | 11.5 | 194 | 3865 | 635 | 41 | CNCc1cn(S(=O)(=O)c2ccoc2)c(-c2cccnc2F)c1F | 95 | 44.5 | 100 |
| 53.1 | 390 | 28 | 0.75 | – | 722 | 10.1 | 427 | 6568 | 539 | 33 | CNCc1cn(S(=O)(=O)c2cccnc2Cl)c(-c2cccnc2F)c1F | – | – | 86.9 |
| 40 | 120 | 50.1 | 0.43 | – | 618 | 8.4 | 251 | 4248 | 360 | 41 | CNCc1cn(S(=O)(=O)c2cnccc2C)c(-c2cccnc2F)c1F | 98 | 28.2 | 90.9 |
| 29 | 510 | – | 0.32 | – | – | – | – | – | – | – | CNCc1cn(S(=O)(=O)c2ncccc2C)c(-c2cccnc2F)c1F | 54 | – | 79.1 |
| 5.6 | 79 | 26.5 | 0.2 | – | 706 | 6.5 | 254 | 4566 | 592 | 26 | CNCc1cn(S(=O)(=O)c2ccco2)c(-c2cccnc2F)c1F | 75 | 28.7 | 90.8 |
| 1.4 | 32 | 23.5 | – | 41.7 | 614 | 8.9 | 640 | 9152 | 407 | 29 | CNCc1cc(-c2cccnc2F)n(S(=O)(=O)c2ccsc2)c1 | 98 | – | – |
| 4.2 | 210 | 37.1 | – | 19.6 | 532 | 8.4 | 541 | 7646 | 420 | 35 | CNCc1cc(-c2cccnc2F)n(S(=O)(=O)c2cccnc2)c1 | 96 | – | – |
| 45.9 | 160 | – | 1.44 | – | – | – | – | – | – | – | CNCc1cn(S(=O)(=O)c2cncc(Cl)c2)c(-c2cccnc2F)c1F | – | – | 66.9 |
| – | 32 | 20.8 | – | – | 592 | 8.8 | 210 | 3815 | 522 | 27 | CNCc1cc(-c2cccnc2F)n(S(=O)(=O)c2cccs2)c1 | 96 | – | – |
| 46 | 240 | – | 0.7 | – | – | – | – | – | – | – | CNCc1cn(S(=O)(=O)c2cccc(F)n2)c(-c2cccnc2F)c1F | – | – | 74 |
| 7.7 | 280 | 54.2 | 0.64 | – | 806 | 13.1 | 426 | 6761 | 624 | 52 | CNCc1cn(S(=O)(=O)c2ccc(OC)cn2)c(-c2cccnc2F)c1F | 95 | 17.6 | 80 |
| 14.4 | 49 | 51.5 | – | 130 | 752 | 15 | 629 | 10277 | 602 | 54 | CNCc1cn(S(=O)(=O)c2cccnc2)c(-c2cccnc2F)c1F | 98 | – | – |
